Assay results gathered from unrelated publications.
pIC50: −log10 of the molar value.
DRD3: D(3) dopamine receptor (DRD3, Homo sapiens, UniProt P35462)
HDAC5: Histone deacetylase 5 (HDAC5, Homo sapiens, UniProt Q9UQL6)
SLC6A3: Sodium-dependent dopamine transporter (SLC6A3, Homo sapiens, UniProt Q01959)

SMILES	target	effect on	mode	method	pIC50
Cc1[nH]c(C)c(S(=O)(=O)Nc2ccc(C(F)(F)F)c3ncccc23)c1C(=O)N1CCC(F)(F)C1	DRD3	G protein activation	antagonist	BRET	4.82
CN1CCN(c2nc(-c3cc4cc(Br)ccc4oc3=O)cs2)CC1	Carbonic anhydrase 12 (CA12, Homo sapiens, UniProt O43570)	enzyme activity	inhibitor	absorbance	5.55
CCc1ccc(NS(=O)(=O)c2c(C)[nH]c(C)c2C(=O)N2CCC(F)(F)C2)cc1Cl	DRD3	G protein activation	antagonist	BRET	5.80
Nc1cnccc1Nc1ccc(Cl)c(Cl)c1	DNA repair nuclease/redox regulator APEX1 (APEX1, Homo sapiens, UniProt P27695)	enzyme activity	inhibitor	–	< 4.00
CSc1ccc(NS(=O)(=O)c2c(C)[nH]c(C)c2C(=O)N2CCC(F)(F)C2)cc1Cl	DRD3	G protein activation	antagonist	BRET	5.22
CCCN(CCC)S(=O)(=O)c1ccc(C(=O)O)cc1	Taste receptor type 2 member 16 (TAS2R16, Homo sapiens, UniProt Q9NYV7)	inositol phosphate	antagonist	TR-FRET	3.11
CN(C)C(=O)c1cc2cnc(Nc3ccc(-c4ccc5c(=O)cc(N6CCOCC6)oc5c4)cc3)nc2n1C1CCCC1	DNA-dependent protein kinase catalytic subunit (PRKDC, Homo sapiens, UniProt P78527)	enzyme activity	inhibitor	–	6.72
COc1c(Cl)cccc1Nc1c(-c2ccncc2OC[C@@H]2COCCO2)[nH]c2c1C(=O)NCC2	Discoidin domain-containing receptor 2 (DDR2, Homo sapiens, UniProt Q16832)	ligand displacement	–	TR-FRET	7.28
Cc1[nH]c(C)c(C(=O)N2CCC(F)(F)C2)c1C(=O)Nc1ccc(C(F)(F)F)c(Cl)c1	DRD3	β-arrestin recruitment	antagonist	–	4.39
COc1ccc(N(Cc2csc(-c3ccc(C)cc3)n2)C(=O)CCCCCC(=O)NO)cc1	HDAC5	enzyme activity	inhibitor	–	< 5.00
CNc1nc(C#Cc2ccc(Cl)s2)nc2c1ncn2[C@H]1[C@H](O)[C@H](O)[C@]2(CC#N)C[C@H]12	SLC6A3	transporter uptake	inhibitor	radiometric	6.44
COc1ccc(N(Cc2csc(-c3ccccc3)n2)C(=O)CCCCCC(=O)NO)cc1	HDAC5	enzyme activity	inhibitor	–	< 5.00
O=C(NO)c1ccc(Cn2cnc3c(Nc4cccc([N+](=O)[O-])c4)ncnc32)cc1	HDAC5	enzyme activity	inhibitor	–	5.94
N#CC[C@@]12C[C@@H]1[C@@H](n1cnc3c(NCCCCCCc4ccccc4)nc(I)nc31)[C@H](O)[C@@H]2O	SLC6A3	transporter uptake	inhibitor	radiometric	5.77
Cc1[nH]c(C)c(S(=O)(=O)Nc2ccc(Cl)c(C(F)(F)F)c2)c1C(=O)N1CCC(F)(F)C1	DRD3	G protein activation	antagonist	BRET	4.82
N=C(N)c1ccc(OCCCCCOc2ccc(C(=N)N)cc2)cc1	Coagulation factor XI (F11, Homo sapiens, UniProt P03951)	enzyme activity	inhibitor	absorbance	< 4.00
